Usually EC50 stands for the concentration needed to bring the measured effect to its halfway point.

For experiment [1], the system named is ACHN. Kind of experiment: Cytotoxicity against human ACHN cells assessed as cell death after 20 to 24 hrs by XTT assay. The class given is functional, cell-based. For orientation: Tetrazolium assays rely on reduction of a dye to a coloured formazan, in cell work by metabolically active cells.
Experiment [2] concerns ACHN. Kind of experiment: Cytotoxicity against human ACHN cells assessed as cell death after 20 to 24 hrs by XTT assay in presence of 40 ng/ml TRAIL. Format: functional, cell-based.
Experiment [3] deals with ACHN. Kind of experiment: Ratio of EC50 for human ACHN cells to EC50 for human ACHN cells in presence of 40 ng/ml TRAIL. Format: functional. The method, boiled down:
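Synergy taken as the ratio of the two EC50 values read from ACHN cell death curves, one run without TRAIL and one with 40 ng/mL TRAIL. Treatment lasted 20–24 h.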

Some results are limits rather than exact numbers.

For the molecule `CC(C)=CC[C@]12O[C@H]1C(=O)c1ccccc1C2=O`, the EC50 in the experiment on ACHN [1] turned out to be 39.7 µM; with ACHN [2] it was 16.7 µM. Further, the “Ratio EC50” value in the experiment with ACHN [3] was 2.4.
On to `CC(C)=CC[C@]12O[C@H]1C(=O)c1cccc(O)c1C2=O`, for which the results for the EC50 with ACHN [1] and in the experiment with ACHN [2] were 6.4 µM and 4.7 µM, respectively. Moreover, the “Ratio EC50” value in the experiment on ACHN [3] came to 1.4.
For `C[C@@H]1CC(=O)c2c(O)cccc2[C@@H]1O`, the EC50 in the experiment on ACHN [1] and with ACHN [2] was more than 60 µM in each case.
On to `CC1=CC(=O)c2c(ccc(C(C)c3ccc4c(c3O)C(=O)C=C(C)C4=O)c2O)C1=O`, for which the EC50 with ACHN [1] and in the experiment with ACHN [2] was more than 30 µM throughout.
For the molecule `CC1=CC(=O)c2c(ccc(-c3ccc4c(c3O)C(=O)C=C(C)C4=O)c2O)C1=O` [ELLIPTINONE], the EC50 is 13.2 µM with ACHN [1] and 3.8 µM in the experiment on ACHN [2]. Besides, the “Ratio EC50” value in the experiment on ACHN [3] is recorded as 3.5.
For the molecule `CC1=CC(=O)c2c(O)ccc(-c3ccc(O)c4c3C(=O)C(C)=CC4=O)c2C1=O` [MARITINONE], the figures for the EC50 in the experiment on ACHN [1] and in the experiment on ACHN [2] were 5.8 µM and 1.5 µM, respectively. For the same molecule, the “Ratio EC50” value in the experiment on ACHN [3] is given as 3.8.
The corresponding values for `CC1=CC(=O)c2c(O)cccc2C1=O` [PLUMBAGIN] are 7.3 µM, 3.7 µM and 2.
Turning to `Cc1ccc2c(c1)C(=O)c1ccccc1C2=O` [TECTOQUINONE], the EC50 with ACHN [1] and in the experiment with ACHN [2] was more than 50 µM each time.
